Source: PubChem
HKDC1 inhibitor = inhibitors of human hexokinase HKDC1. recombinant HKDC1, G6PDH/diaphorase resazurin coupled fluorescence. inhibition, % at 20 µM. AID 493160. actives 0.16% (n = 340,000). Q2TB90;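 active means inhibition above about 35% when tested at 20 µM, limit read from the data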
Target sequence (Q2TB90 whole entry, looked up): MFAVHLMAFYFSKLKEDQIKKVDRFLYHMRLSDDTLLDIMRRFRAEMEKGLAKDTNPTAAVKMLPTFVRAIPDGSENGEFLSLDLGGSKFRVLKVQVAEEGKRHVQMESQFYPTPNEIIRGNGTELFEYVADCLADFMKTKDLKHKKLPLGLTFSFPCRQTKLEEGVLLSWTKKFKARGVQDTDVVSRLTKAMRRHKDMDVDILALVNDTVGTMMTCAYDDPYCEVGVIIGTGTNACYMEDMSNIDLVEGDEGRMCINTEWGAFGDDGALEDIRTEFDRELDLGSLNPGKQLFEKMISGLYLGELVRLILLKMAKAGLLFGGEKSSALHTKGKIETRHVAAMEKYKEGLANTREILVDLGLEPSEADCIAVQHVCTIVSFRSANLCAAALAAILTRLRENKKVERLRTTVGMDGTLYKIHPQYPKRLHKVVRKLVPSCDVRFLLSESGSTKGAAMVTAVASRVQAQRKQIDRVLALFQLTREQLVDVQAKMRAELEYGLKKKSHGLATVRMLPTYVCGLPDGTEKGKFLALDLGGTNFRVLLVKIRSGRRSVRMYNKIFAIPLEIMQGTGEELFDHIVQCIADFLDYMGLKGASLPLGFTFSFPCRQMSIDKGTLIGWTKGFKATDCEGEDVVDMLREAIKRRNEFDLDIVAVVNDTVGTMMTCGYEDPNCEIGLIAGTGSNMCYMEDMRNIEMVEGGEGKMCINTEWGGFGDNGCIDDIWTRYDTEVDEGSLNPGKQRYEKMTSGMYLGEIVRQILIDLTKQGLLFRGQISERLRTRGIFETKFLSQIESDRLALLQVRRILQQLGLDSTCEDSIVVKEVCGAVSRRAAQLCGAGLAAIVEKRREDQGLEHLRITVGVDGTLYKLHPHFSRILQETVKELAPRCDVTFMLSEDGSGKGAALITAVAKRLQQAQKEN
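Assay system: recombinant HKDC1 hexokinase; detection: coupled resazurin fluorescence, excitation 525 nm, emission 613 nm; benchmarks: DMSO-plus-enzyme-mix negative control, buffer-substituted positive control; compound dosing: single 20 µM dose; schedule: 90 min at room temperature in dark; also added: glucose plus 1 mM ATP as hexokinase substrates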
Tb hexokinase = T. brucei hexokinase 1 inhibition. recombinant TbHK1, G6PDH-coupled NADH A340. inhibition, % at 10 µM. actives 0.11% (n = 220,000). AID 1430;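 active means inhibition of 50% or more in the single-dose primary screen; inactive means inhibition below 50%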
Diaph inh CS = diaphorase inhibition or chemical oxidation counter-screen; inhibition, % at 20 µM; AID 1217; diaphorase resazurin-to-resorufin fluorescence, NADH, 16 min; bacterial (C. kluyveri) enzyme, not human; actives 0.69% (n = 190,000);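 active means primary screen inhibition at 20 µM above a set limit, cut at about 50% in these data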
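controls = No-NADH positive control and DMSO neutral control | system = Clostridium kluyveri diaphorase enzyme | timing = reaction incubation of 16 min at room temperature | signal = resorufin fluorescence 544/590 nm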
PfG6PD inh = PfG6PD (Plasmodium falciparum) enzyme inhibition. AID 504690. actives 0.78% (n = 350,000). PfGluPho enzyme, NADPH resazurin-diaphorase fluorescence. inhibition, % at 20 µM;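 active means inhibition reaching at least a set limit at 20 µM in the primary screen, cut at about 59% in these data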
G6PDH CS = inhibits Leuconostoc G6PDH, flagging false hits in G6PDH-based assays; Purified L. mesenteroides G6PDH, diaphorase/resazurin coupled fluorescence, 45 min; inhibition, % at 5 µM; actives 0.12% (n = 200,000); in the data active means inhibition above about 50%
HKDC1 act conf = HKDC1 (human) activation, single-dose confirmed | inhibition, % at 20 µM | AID 504708 | actives 14% (n = 740) | recombinant HKDC1, G6PDH/diaphorase resazurin fluorescence; hits give low values | shares compounds with HKDC1 inhibitor;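 active means inhibition at or below a set negative limit, negative inhibition meaning the enzyme was activated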
Of the large screens only hits and unclear results are named; the others gave an inactive call (follow-up assays come after a bar, where shown). Hits are enriched below; roughly 1.2% of the tested compounds scored in any of these assays.

CC(C)C(C(=O)O)N1C(=O)/C(=C/C=C/c2ccco2)SC1=S (stereo not drawn)	HKDC1 inhibitor 51 | HKDC1 act conf inactive
CCCc1nc2oc3c(NCc4ccccn4)ncnc3c2c2c1COC(C)(C)C2	none | HKDC1 act conf inactive
Cc1cn([C@H]2C[C@H](O)[C@@H](CNCc3ccc(F)c(N4CCOCC4)c3)O2)c(=O)[nH]c1=O	none (no result: HKDC1 inhibitor, Tb hexokinase, Diaph inh CS, G6PDH CS)
Cc1ccc(N2NC(=O)/C(=C/c3ccc(-c4ccc(Cl)c(C(=O)O)c4)o3)C2=O)cc1	none
COc1cc(/C=C(\C#N)c2nc3ccc(C)cc3[nH]2)cc([N+](=O)[O-])c1O	HKDC1 inhibitor 41, Diaph inh CS 98 | HKDC1 act conf inactive
c1ccc(NC2=Nc3cccc4cccc2c34)cc1	none
O=S(=O)(O)c1cc(O)c2ccc(Nc3ccccc3)cc2c1	HKDC1 inhibitor 50 (no result: Tb hexokinase, Diaph inh CS, G6PDH CS) | HKDC1 act conf inactive
Cc1ccccc1S(=O)(=O)c1c(C)cc(C)n(CC(C)C)c1=O	HKDC1 inhibitor 71 | HKDC1 act conf inactive
COc1cc(CNc2ccc3[nH]c(=O)[nH]c3c2)ccc1OCc1ccc(F)cc1Cl	none (no result: Tb hexokinase, Diaph inh CS, G6PDH CS)
CCN1CCN(c2cc3c(nn2)Oc2ccccc2N3C)CC1	none | HKDC1 act conf inactive
Cc1cc(NC(=S)NC(=O)c2ccccc2)ccc1-c1cc2ccccc2oc1=O	none | HKDC1 act conf inactive
CNC(=S)Nc1cccc(-c2cnc3ccccc3n2)c1	none (no result: Tb hexokinase, Diaph inh CS, G6PDH CS)
CCN1CCN(C(=O)/C=C/c2ccc(C)o2)CC1	none
c1ccc(Nc2cc(Nc3ccccc3)[nH]n2)cc1	none | HKDC1 act conf inactive
Cc1cc(C)c(C)c(S(=O)(=O)NCCCN2CCCC2=O)c1C	none (no result: Tb hexokinase, Diaph inh CS, G6PDH CS)
Cc1ccc(C)c(C(=O)NCCN(C)C)c1	none
Cc1ccc(NC(=O)CN2C(=O)S/C(=C\c3cccn3-c3cccc(C(=O)O)c3)C2=O)c(C)c1	none | HKDC1 act conf inactive
O=C(CSc1n[nH]c(-c2cccnc2)n1)Nc1ccc([N+](=O)[O-])cc1Br	HKDC1 inhibitor 46 (no result: Tb hexokinase, Diaph inh CS, G6PDH CS) | HKDC1 act conf inactive
COCCN1CCN(C(=O)c2cc(COc3cncc(Cl)c3)on2)CC1	none (no result: Tb hexokinase, Diaph inh CS, G6PDH CS)
Cc1ccc(C(=O)NC(=S)c2c(C)cc3ccccn23)cc1	none (no result: HKDC1 inhibitor, Tb hexokinase, Diaph inh CS, G6PDH CS)
O=C(c1cccs1)N1C[C@@H](n2cc(C3CC3)nn2)[C@H](O)C[C@@H]1c1ccc(Cl)cc1	none (no result: HKDC1 inhibitor, Tb hexokinase, Diaph inh CS, G6PDH CS)
CC(C)(C)[C@@H]1COC(=O)[C@H](Cc2ccc(F)cc2)CC/C=C\C[C@@H](CC(=O)N(CCO)Cc2ccccc2)C(=O)N1	none (no result: Tb hexokinase, Diaph inh CS, G6PDH CS)
COc1cccc(CNC(=O)c2cc(S(=O)(=O)N3CCCCC3)ccc2C)c1	none (no result: HKDC1 inhibitor, Tb hexokinase, Diaph inh CS, G6PDH CS)
Cc1c(C(=O)Oc2ccc(-c3cnc4ccccc4n3)cc2)cccc1[N+](=O)[O-]	none | HKDC1 act conf inactive
CCNc1ccc(Br)cc(C(=O)/C=C/c2c(Cl)cccc2Cl)c1=O	HKDC1 inhibitor 37 | HKDC1 act conf inactive
CC(=O)N1N=C(c2ccco2)CC1c1ccc(Cl)o1 (stereo not drawn)	none (no result: Tb hexokinase, Diaph inh CS, G6PDH CS)
CCCCNC(=O)c1sc(=S)n2c1[nH]c(=O)c1ccc(C(=O)NCCc3ccc(OC)c(OC)c3)cc12	HKDC1 inhibitor 48 (no result: Tb hexokinase, Diaph inh CS, G6PDH CS) | HKDC1 act conf inactive
O=S(=O)(O)c1ccc(O)c2cc(Nc3ccccc3)ccc12	HKDC1 inhibitor 65 (no result: Tb hexokinase, Diaph inh CS, G6PDH CS) | HKDC1 act conf inactive
CCCc1nc2oc3c(NCC4CCCO4)ncnc3c2c2c1COC(C)(C)C2 (stereo not drawn)	HKDC1 inhibitor 35 | HKDC1 act conf inactive
O=C(C1=C(O)C(=O)N(c2nc3ccc(Cl)cc3s2)C1c1ccco1)c1ccco1 (stereo not drawn)	HKDC1 inhibitor 36 (no result: Tb hexokinase, Diaph inh CS, G6PDH CS) | HKDC1 act conf inactive
COc1ccccc1C#CC1=CC(=O)CC(C)(C)C1	none (no result: HKDC1 inhibitor, Tb hexokinase, Diaph inh CS, G6PDH CS)
COc1ccccc1Nc1ccc2c(O)cc(S(=O)(=O)O)cc2c1	HKDC1 inhibitor 38 (no result: Tb hexokinase, Diaph inh CS, G6PDH CS) | HKDC1 act conf inactive
CC1(C)Cc2c(c(-c3ccco3)nc3sc4c(NCCN5CCOCC5)ncnc4c23)CO1	none
COc1ccc(/C=C/C(=O)c2ccc([N+](=O)[O-])o2)cc1OC	PfG6PD inh 77 (no result: Tb hexokinase, Diaph inh CS, G6PDH CS) | HKDC1 act conf inactive
O=C(Nc1cccc2ccccc12)c1cc2c(cc1Br)OCO2	none (no result: Diaph inh CS, G6PDH CS)
NC(CSC(c1ccccc1)(c1ccccc1)c1cccc2ccccc12)C(=O)O (stereo not drawn)	HKDC1 inhibitor 35 (no result: Tb hexokinase, Diaph inh CS, G6PDH CS) | HKDC1 act conf inactive
COC(=O)CCSc1cc(NCCOC(C)=O)c([N+](=O)[O-])c2nonc12	none
